# This is one part of a sample in which hits are shown more often than they occur.
# CHOP inhibitor: inhibitors of CHOP promoter induction, primary screen, cell-based, unfolded protein response, luciferase reporter. CHO-K1 CHOP-promoter luciferase, tunicamycin-induced, 15-18 h. inhibition, % at 10 µM. 220,000 compounds, 3.8% hits. AID 2732, 2010;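 active means compounds that reduced the stress-induced luciferase reporter signal by more than about 70% of percent inhibition, limit read from the data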;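 further: 0% = tunicamycin plus vehicle and 100% = wells without tunicamycin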
# XBP1 UPR activ: activators of adaptive XBP1 UPR arm, primary screen, cell-based, CHO-XBP1 luciferase reporter, luminescence, uHTS; IRE1-XBP1 UPR activation; percent of tunicamycin response, DMSO as zero; activation, % at 20 µM; 330,000 compounds, 0.33% hits;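 active means versus positive control, 20 µM dose yields 30% or more activation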;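 further: 100% = tunicamycin at 10 µg/mL and 0% = DMSO only wells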
#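 Assay system: CHO-XBP1 luciferase reporter cells; Schedule: 6 h treatment, 37 °C; Detection: glow luminescence from Steady-Glo reagent; Benchmarks: high control tunicamycin 10 µg/mL final, low control DMSO vehicle only.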
# L major viab: Leishmania major promastigote growth inhibition, primary screen; inhibition, % at 10 µM; Leishmania major promastigotes, resazurin fluorescence viability; AID 1063, 2008; 200,000 compounds, 9% hits; in the data active means inhibition above about 50%;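 further: promastigotes grown with compound for 44 hours at 28 °C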
# T cruzi inh: inhibitors of intracellular T. cruzi growth, primary screen, luminescence, NIH3T3 host cells | 300,000 compounds, 1.4% hits | inhibition, % (concentration not given with the values) | T. cruzi beta-gal in NIH3T3, 90 h;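 active means mean inhibition across valid replicates above about 55%, limit read from the data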;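 further: signal also drops with host cell toxicity which is not excluded here; 0% = plate median of DMSO wells and 100% = zero luminescence signal; higher percent means less beta-gal luminescence so fewer parasites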
#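 assay system = mouse NIH/3T3 fibroblasts infected with β-gal-expressing T. cruzi Tulahuen C4 | input = 5,000 NIH/3T3 host cells per well | buffer or medium = DMEM plus 2% FBS | timing = 3 h host attachment, then at least 90 h co-culture | measured by = GalScreen luminescence, 60 min | evaluation = luminescence reflecting intracellular parasite burden, expressed as percent inhibition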
# CHOP UPR activ: activators of apoptotic CHOP UPR arm, primary screen, cell-based, CHO-CHOP luciferase reporter, luminescence, uHTS. UPR activation; percent of tunicamycin response over DMSO baseline. activation, % at 10 µM. 330,000 compounds, 0.34% hits. AID 449763, 2010;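 active means at 10 µM dose, activation of 40% or more, normalized to positive control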;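 further: 100% = tunicamycin at 10 µg/mL and 0% = DMSO alone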
#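 System: CHO-CHOP luciferase reporter cell line; amount: 500 cells/well; buffer or medium: F12 medium containing 10% fetal bovine serum; incubation: 6 h compound exposure at 37 °C after overnight seeding; measured by: luciferase luminescence after 10 min with Steady-Glo reagent; evaluation: % reporter activation, DMSO baseline versus tunicamycin full activation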
# Dynein transport: inhibitors of GR-EGFP nuclear translocation, primary screen, dynein cargo transport inhibitor project, imaging, high-content, 3617.4 mouse cells | AID 1381, 2008 | z-score, hits read low | test concentration mostly 20 µM; stimulated with dexamethasone, 1 µM; stronger effect = lower value | 220,000 compounds, 0.47% hits;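 active means plate z-score of nuclear minus cytoplasmic receptor signal below a set negative limit, without overly bright fluorescence or cell loss, cut at about -3.5 in these data, passing the limit was not always enough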;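 further: z-score of nuclear minus cytoplasmic ring GR-EGFP intensity difference per well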
#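 Buffer or medium – tet-free medium with charcoal-stripped serum · Signal – automated 10x imaging of fixed Hoechst-stained cells · Also added – dexamethasone agonist, 1.0 µM final, for 30 min · Incubation – induction 48 h, compound 1 h, agonist 30 min · Read-out – GR-EGFP nuclear translocation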
# CHOP inh conf: retest of CHOP induction inhibitors, confirmation, cell-based | inhibition, % at 10 µM | 2,100 compounds, 45% hits | CHO-CHOP promoter luciferase reporter, tunicamycin-induced, luminescence | AID 504437, 2011 | shares compounds with CHOP inhibitor;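 active means mean of three repeat readings of reporter signal inhibition above a set limit, cut at about 70% in these data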;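 further: 0% = tunicamycin plus vehicle and 100% = wells lacking tunicamycin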
# Starred values were filed as active, the others as inactive; · = not tested or not shown.
SMILES,CHOP inhibitor,XBP1 UPR activ,L major viab,T cruzi inh,CHOP UPR activ,Dynein transport,CHOP inh conf
O=C(NCCc1ccc(Cl)cc1)Nc1ccc(Cl)cc1,-12,-1,·,31,3,0.67,·
CC(=O)Oc1cc2oc(=O)c3c(c2cc1Cl)CCC3,99*,-2,-4,21,1,3.2,6
O=C(/C=C/c1ccccc1)NC(=S)NNC(=O)Cc1cccs1,104*,0,23,-8,-1,-0.27,41
Cc1ccc([N+](=O)[O-])cc1NC(=O)CSc1n[nH]c(-c2cccnc2)n1,·,8,·,-2,2,·,·
O=C(NC(c1ccccc1)c1cc(Cl)c2cccnc2c1O)c1cccnc1 (stereo unspecified),104*,4,98*,58*,13,0.033,104*
Cc1ccc2c(c1)c1c3n2CCCNC3CCC1 (stereo unspecified),27,1,8,9,-1,-1,·
CCOC(=O)C1=CC[C@@H](c2cc(OC)c(OC)c(OC)c2)N(S(=O)(=O)c2ccc(C)cc2)[C@H]1C(=O)OCC,·,0,·,·,-1,·,·
CCCc1cc(=O)[nH]c(Nc2ccc(N3CCCCC3)cc2)n1,107*,-1,2,6,-3,-0.082,94*
CCCCOC(=O)Nc1ccc(S(=O)(=O)Nn2cnnc2)cc1,18,2,0,-12,1,0.83,·
O=C(NCc1nc(-c2ccc(C(F)(F)F)cc2)no1)Nc1cc(Cl)cc(Cl)c1,102*,1,·,60*,2,-1.5,109*
CC(Sc1nnc(CC(=O)Nc2ccccc2F)n1C)C(=O)Nc1nccs1 (stereo unspecified),·,0,·,7,2,·,·
Cn1c(=O)c(C(=O)Nc2ncccc2O)c(O)c2ccccc21,110*,1,-4,0,0,0.65,84*
CC(NC(=O)CCCc1ccccc1)c1ccncc1 (stereo unspecified),·,-4,·,4,0,·,·
COc1ccc(C(=O)NNC(=S)NC(=O)c2cc(-c3ccccc3)nc3ccccc23)cc1,35,2,-8,-12,0,-0.51,·
Cc1ccc(-c2nc(N/N=C/c3cccnc3)c3ccccc3n2)cc1,67,5,-3,10,2,0.23,·
COC(=O)[C@H](CCSC)NC(=O)Cn1cnc2c(NCc3ccccc3)ncnc21,·,1,·,·,4,·,·
CCOc1ccc2nc(NC(=O)CSc3nc4c(c(=O)n(C)c(=O)n4C)n3C(C)C)sc2c1,105*,4,14,14,1,-0.51,84*
Cc1[nH]c2ccccc2c1/C=N/NS(=O)(=O)c1ccccc1,23,1,6,-6,3,-1.2,·
COc1cc(/C=C/C(=O)OC2CC3CCC2(C)C3(C)C)ccc1O (stereo unspecified),100*,13,·,0,4,-0.31,102*
CS(=O)(=O)c1nc(-c2ccco2)cc(C(F)(F)F)n1,111*,-5,42,55*,-10,-2.6,122*
Cc1ccc2[nH]cc(C(=O)CN3CCN(C)CC3)c2c1,2,0,6,40,1,-1.1,·
CCOC(=O)C=Nc1c(N)n(C)c(=O)n(C)c1=O,12,1,30,-3,1,-0.027,·
O=C(Nc1ccccn1)c1cc(-c2cccnc2)nc2ccc(Br)cc12,103*,-2,-2,-2,1,2.6,-15
COc1ccccc1N(CC(=O)Nc1cc(S(=O)(=O)N(C)C)ccc1C)S(=O)(=O)c1cccs1,·,-1,·,·,1,·,·
Cc1ccc(NC(=O)C2CCN(S(=O)(=O)c3c(C)noc3/C=C/c3ccco3)CC2)nc1,58,-3,16,0,-1,-0.39,·
SMILES,CHOP inhibitor,XBP1 UPR activ,L major viab,T cruzi inh,CHOP UPR activ,Dynein transport,CHOP inh conf
COc1ccc(-c2cnc(OC(C)(C)C)nc2OC(C)(C)C)cc1OC,106*,3,6,16,-1,0.15,89*
CN1CC(c2ccccc2)C2(SC(=S)N(Cc3ccco3)C2=O)C12C(=O)Nc1ccccc12 (stereo unspecified),101*,11,98*,41,2,-0.65,84*
COc1ccccc1/C=N\Nc1ccccc1[N+](=O)[O-],27,4,·,4,8,-0.28,·
CC(c1ccccc1F)n1cc(C(=O)NCCCc2nc3ccccc3[nH]2)nn1 (stereo unspecified),97*,-4,0,0,0,0.28,20
C/C(=C\c1ccc(F)cc1)C(=O)c1c(C)cc(C)[nH]c1=O,·,-2,·,-2,-1,·,·
O=C1NC[C@@H](Cc2cccc3ccccc23)N(CCc2cc(C(F)(F)F)cc(C(F)(F)F)c2)C1=O,97*,-1,·,-16,-3,-1.2,133*
CCn1c(CN2CCOCC2)nnc1SCC(=O)Nc1cccc(C)c1,·,-5,·,-1,1,·,·
O=C(NCc1ccccc1Cl)c1ccc(S(=O)(=O)Nc2cccc(C(F)(F)F)c2)cc1,98*,-5,61*,-4,0,-0.67,110*
COCCCNC(=O)c1ccc(Cn2c(=O)c3ccccc3n(Cc3cc(C)ccc3C)c2=O)cc1,3,0,-1,23,3,1,·
COC(=O)/C=C/S(=O)(=O)c1ccc(NC(C)=O)cc1,·,-8,-8,36,-10,-3.9*,64
N#CC1=C(N)N2C(=C(C#N)C1c1cccc(Br)c1)Nc1ccccc12 (stereo unspecified),101*,14,7,-3,1,-0.26,105*
Cc1cc(Nc2ccccc2)nc(-c2ccccc2O)n1,96*,5,11,-5,3,1.2,100*
COC(=O)C1=CN(C)C=C(C(=O)OC)C1c1ccccc1Cl,5,-1,5,19,2,0.15,·
Cc1ccc(NNC(=S)Nc2ccc(C(C)C)cc2)c(C)c1,106*,-2,5,11,0,0.93,16
CCOCCCNCc1ccc(OCC(=O)N2CCOCC2)c(OC)c1,9,0,0,14,0,0.21,·
Cc1nn(-c2ccccc2)c(C)c1C(=O)N1CCN(S(=O)(=O)c2ccccc2)CC1,·,-1,·,·,-2,·,·
O=C(COc1ccc(-c2nnco2)cc1)Nc1ccc(C(F)(F)F)cc1,·,1,·,20,1,·,·
OCCN1CCN(c2nc(NCc3ccco3)c3ccccc3n2)CC1,3,-6,25,12,-2,-0.47,·

# Screening data: PubChem, several laboratories
